The source made the active and inactive calls. No cut-off for these calls is given here.
Key:
HeLa [1] = experiment: Cell cycle arrest in human HeLa cells assessed as accumulation at G0-G1 phase at 6 uM after 72 hrs by flow cytometry analysis relative to control; type: functional
Outline: (§1)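 About 1 × 10^6 cells per plate seeded overnight, then treated with compound and harvested at set times. Cells fixed in 75% ethanol at -20°C for 12-24 h and stained 1 h with 100 µg/ml PI, 100 µg/ml RNase A and 0.3% NP-40 in PBS. DNA content measured by flow cytometry; phase fractions compared with sham-treated cells.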

[2] = Cell cycle arrest in human MCF10A cells assessed as accumulation at S phase at 6 uM after 24 hrs by flow cytometry analysis relative to control; type: functional, cell-based; details: MCF-10A; outline: as §1
HeLa [3] = experiment: Cell cycle arrest in human HeLa cells assessed as accumulation at sub-G1 phase at 6 uM after 24 hrs by flow cytometry analysis relative to control; type: functional; outline: as §1
MDA-MB-231 [4] = experiment: Cell cycle arrest in human MDA-MB-231 cells assessed as accumulation at sub-G1 phase at 6 uM after 72 hrs by flow cytometry analysis relative to control; type: functional
Outline: (§2)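 Cells seeded overnight at about 1 × 10^6 per plate, treated next morning, and harvested at set times. Fixed in 75% ethanol at -20°C for 12-24 h, then stained 1 h in PBS with 0.3% NP-40, 100 µg/ml RNase A and 100 µg/ml propidium iodide. Phase distribution read from DNA content by flow cytometry against sham-treated cells.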

MDA-MB-231 [5] = experiment: Cell cycle arrest in human MDA-MB-231 cells assessed as accumulation at G0-G1 phase at 6 uM after 12 hrs by flow cytometry analysis relative to control; type: functional; outline: as §1
MDA-MB-231 [6] = experiment: Cell cycle arrest in human MDA-MB-231 cells assessed as accumulation at S phase at 6 uM after 48 hrs by flow cytometry analysis relative to control; type: functional; outline: as §1
[7] = Cell cycle arrest in human MCF10A cells assessed as accumulation at G0-G1 phase at 6 uM after 12 hrs by flow cytometry analysis relative to control; type: functional, cell-based; details: MCF-10A; outline: as §1
MDA-MB-231 [8] = experiment: Cell cycle arrest in human MDA-MB-231 cells assessed as accumulation at S phase at 6 uM after 24 hrs by flow cytometry analysis relative to control; type: functional; outline: as §1
MDA-MB-231 [9] = experiment: Cell cycle arrest in human MDA-MB-231 cells assessed as accumulation at sub-G1 phase at 6 uM after 12 hrs by flow cytometry analysis relative to control; type: functional; outline: as §2
HeLa [10] = experiment: Cell cycle arrest in human HeLa cells assessed as accumulation at G0-G1 phase at 6 uM after 48 hrs by flow cytometry analysis relative to control; type: functional; outline: as §1
MDA-MB-231 [11] = experiment: Cell cycle arrest in human MDA-MB-231 cells assessed as accumulation at G2/M phase at 6 uM after 24 hrs by flow cytometry analysis relative to control; type: functional; outline: as §1
[12] = Cell cycle arrest in human MCF10A cells assessed as accumulation at sub-G1 phase at 6 uM after 48 hrs by flow cytometry analysis relative to control; type: functional, cell-based; details: MCF-10A; outline: as §1
MDA-MB-468 = experiment: Antiproliferative activity against human MDA-MB-468 cells after 72 hrs by SRB assay; type: functional, cell-based; details: MDA-MB-468, 72 h
Outline: (§3)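 Cells seeded at 4,000-5,000/well for 16 h, then exposed 72 h to serial dilutions of compound in DMSO; sham DMSO as 100% and TCA-treated wells as 0%. Fixed in 10% TCA at 4°C for 1 h, stained with 0.4% SRB for 30 min, dye solubilised in 10 mmol Tris pH 10.5, read at 540 nm. IC50 from sigmoidal dose-response curves; two biological replicates, four technical each.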

MDA-MB-231 [13] = experiment: Antiproliferative activity against human MDA-MB-231 cells after 72 hrs by SRB assay; type: functional, cell-based; details: MDA-MB-231, 72 h; outline: as §3
HeLa [14] = experiment: Cell cycle arrest in human HeLa cells assessed as accumulation at S phase at 6 uM after 24 hrs by flow cytometry analysis relative to control; type: functional; outline: as §1
[15] = Antiproliferative activity against human MCF10A cells after 72 hrs by SRB assay; type: cell-based; details: MCF-10A; outline: as §3
[16] = Cell cycle arrest in human MCF10A cells assessed as accumulation at G0-G1 phase at 6 uM after 48 hrs by flow cytometry analysis relative to control; type: functional, cell-based; details: MCF-10A; outline: as §1
[17] = Cell cycle arrest in human MCF10A cells assessed as accumulation at G0-G1 phase at 6 uM after 24 hrs by flow cytometry analysis relative to control; type: functional, cell-based; details: MCF-10A; outline: as §1
HeLa [18] = experiment: Antiproliferative activity against human HeLa cells after 72 hrs by SRB assay; type: functional, cell-based; outline: as §3
HeLa [19] = experiment: Induction of apoptosis in human HeLa cells assessed as membrane blebbing at 6 uM after 48 hrs by time lapse microscopy analysis; type: functional, cell-based
Outline: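 Treated HeLa cells were followed by time-lapse microscopy, with images taken at set time points.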

MDA-MB-231 [20] = experiment: Cell cycle arrest in human MDA-MB-231 cells assessed as accumulation at G0-G1 phase at 6 uM after 24 hrs by flow cytometry analysis relative to control; type: functional; outline: as §1
MDA-MB-231 [21] = experiment: Cell cycle arrest in human MDA-MB-231 cells assessed as accumulation at S phase at 6 uM after 72 hrs by flow cytometry analysis relative to control; type: functional; outline: as §1
HeLa [22] = experiment: Cell cycle arrest in human HeLa cells assessed as accumulation at sub-G1 phase at 6 uM after 72 hrs by flow cytometry analysis relative to control; type: functional; outline: as §1
[23] = Cell cycle arrest in human MCF10A cells assessed as accumulation at G2/M phase at 6 uM after 12 hrs by flow cytometry analysis relative to control; type: functional, cell-based; details: MCF-10A; outline: as §1
MDA-MB-231 [24] = experiment: Cell cycle arrest in human MDA-MB-231 cells assessed as accumulation at G0-G1 phase at 6 uM after 72 hrs by flow cytometry analysis relative to control; type: functional; outline: as §1
MDA-MB-231 [25] = experiment: Cell cycle arrest in human MDA-MB-231 cells assessed as accumulation at sub-G1 phase at 6 uM after 24 hrs by flow cytometry analysis relative to control; type: functional; outline: as §2
HeLa [26] = experiment: Increase of cyclin-B level in human HeLa cells at 6 uM after 48 hrs by Western blot analysis; type: functional, cell-based
Outline: (§4)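 HeLa cells were sham-treated or given 6 µM and collected at set times. Lysed on ice in Tris pH 7.4/NaCl/EDTA/1% Triton X-100 with PMSF and protease inhibitors. 30-40 µg protein run on 8 or 10% gels, blotted to PVDF, probed overnight at 4°C and detected by ECL. Band levels normalized to GAPDH.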

HeLa [27] = experiment: Induction of apoptosis in human HeLa cells assessed as increase of PARP cleavage at 6 uM after 48 hrs by Western blot analysis; type: functional, cell-based; outline: as §4
MDA-MB-231 [28] = experiment: Cell cycle arrest in human MDA-MB-231 cells assessed as accumulation at S phase at 6 uM after 12 hrs by flow cytometry analysis relative to control; type: functional; outline: as §1
MDA-MB-231 [29] = experiment: Cell cycle arrest in human MDA-MB-231 cells assessed as accumulation at G0-G1 phase at 6 uM after 48 hrs by flow cytometry analysis relative to control; type: functional; outline: as §1
HeLa [30] = experiment: Induction of mitosis arrest in human HeLa cells assessed as disoriented tubulin structure at 6 uM after 12 hrs using DAPI staining by immunofluorescence microscopic analysis; type: functional, cell-based
Outline: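 HeLa cells on coverslips treated 12 h, fixed in ice-cold methanol at -20°C. Stained with anti-α-tubulin and anti-lamin A (primary 1:200 overnight at 4°C, fluorescent secondary 1 h) and DAPI for DNA. Mitotic morphology scored by fluorescence microscopy.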

[31] = Cell cycle arrest in human MCF10A cells assessed as accumulation at G0-G1 phase at 6 uM after 72 hrs by flow cytometry analysis relative to control; type: functional, cell-based; details: MCF-10A; outline: as §1

FC(F)(F)c1cccc(/C=C\c2cc3ccccc3nc2Cl)c1
Activity (HeLa [1]): 22.9% | Activity [2]: 34.3% | Activity (HeLa [3]): 17.8% | Activity (MDA-MB-231 [4]): 31.3% | Activity (MDA-MB-231 [5]): 22.2% | Activity (MDA-MB-231 [6]): 15.4% | Activity [7]: 31.3% | Activity (MDA-MB-231 [8]): 10.8% | Activity (MDA-MB-231 [9]): 8.5% | Activity (HeLa [10]): 20.8% | Activity (MDA-MB-231 [11]): 38.3% | Activity [12]: 12.9% | IC50 (MDA-MB-468): 3.7 µM | IC50 (MDA-MB-231 [13]): 3.75 µM | Activity (HeLa [14]): 8.1% | IC50 [15]: 6.01 µM | Activity [16]: 63.6% | Activity [17]: 49.2% | IC50 (HeLa [18]): 2.85 µM | Activity (HeLa [19]): Active | Activity (MDA-MB-231 [20]): 34% | Activity (MDA-MB-231 [21]): 14.2% | Activity (HeLa [22]): 46% | Activity [23]: 11.4% | Activity (MDA-MB-231 [24]): 34.6% | Activity (MDA-MB-231 [25]): 12.8% | Activity (HeLa [26]): Active | Activity (HeLa [27]): Active | Activity (MDA-MB-231 [28]): 18.2% | Activity (MDA-MB-231 [29]): 36.3% | Activity (HeLa [30]): Active | Activity [31]: 70.6%
